Assay results as given in ChEMBL document CHEMBL1133650, “Gold(III) complexes as potential antitumor agents: solution chemistry and cytotoxic properties of some selected gold(III) compounds” (J Med Chem, 2000).

How the values were obtained:
A2780 [1] = assay: cytotoxic activity toward A2780 ovarian human cell line sensitive (S) to cisplatin in experiment 3; assay type: functional, cell-based
Outline: (§1)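 Cisplatin-sensitive parental A2780/S human ovarian carcinoma cells, grown in RPMI 1640 with FBS at 37 °C under 5% CO2 and subcultured twice weekly. Exponentially growing cells were treated for 72 h, and growth inhibition was measured by sulforhodamine B assay in RPMI 1640 + 5% FBS. IC50 is the mean ± SE of ≥3 determinations, or the mean of two.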

A2780 [2] = assay: cytotoxic activity toward A2780 ovarian human cell line resistant (R) to cisplatin in experiment 3; assay type: functional, cell-based
Outline: (§2)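 A2780/R human ovarian carcinoma cells, made cisplatin-resistant by repeated weekly 1-h exposure of the parental line to 50 μM cisplatin, kept in RPMI 1640 with FBS at 37 °C and 5% CO2. Exponentially growing cells were exposed to compound for 72 h, and growth was read by SRB assay in RPMI 1640 + 5% FBS. IC50 is the mean ± SE of at least three determinations, or the mean of two.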

[3] = Ratio of cytotoxic activity against resistant cell line to that of sensitive cell line; assay type: functional
A2780 [4] = assay: cytotoxic activity toward A2780 ovarian human cell line sensitive (S) to cisplatin in experiment 1; assay type: functional, cell-based; outline: as §1
A2780 [5] = assay: cytotoxic activity toward A2780 ovarian human cell line resistant (R) to cisplatin in experiment 2; assay type: functional, cell-based
A2780 [6] = assay: cytotoxic activity toward A2780 ovarian human cell line sensitive (S) to cisplatin in experiment 2; assay type: functional, cell-based
A2780 [7] = assay: cytotoxic activity toward A2780 ovarian human cell line sensitive (S) to cisplatin in experiment 5; assay type: functional, cell-based; outline: as §1
A2780 [8] = assay: cytotoxic activity toward A2780 ovarian human cell line resistant (R) to cisplatin in experiment 5; assay type: functional, cell-based; outline: as §2
A2780 [9] = assay: cytotoxic activity toward A2780 ovarian human cell line sensitive (S) to cisplatin in experiment 8; assay type: functional, cell-based; outline: as §1
A2780 [10] = assay: cytotoxic activity toward A2780 ovarian human cell line resistant (R) to cisplatin in experiment 8; assay type: functional, cell-based; outline: as §2
L1210 = assay: Cytotoxicity measured against L1210 cell line; assay type: functional, cell-based, Mus musculus
A2780 [11] = assay: cytotoxic activity toward A2780 ovarian human cell line sensitive (S) to cisplatin; assay type: functional, cell-based; outline: as §1

## c1cnc2c(c1)ccc1cccnc12 [PHENANTHROLINE]
A2780 [1]; Homo sapiens, A2780
  IC50: 3.66 µM
A2780 [2]; Homo sapiens, A2780
  IC50: 2.73 µM
[3]
  Ratio: 0.75

## c1ccc(-c2cccc(-c3ccccn3)n2)nc1 [TERPYRIDINE]
A2780 [4]; Homo sapiens, A2780
  IC50: 0.125 µM
A2780 [5]; Homo sapiens, A2780
  IC50: 0.36 µM
[3]
  Ratio: 2.88

## AU(TERPY) [listing 1 of 2 here]
A2780 [4]; a2780
  IC50: 0.2 µM
A2780 [2]; a2780
  IC50: 0.37 µM

## AU(TERPY) [listing 2 of 2 here]
[3]
  Ratio: 1.23

## AUCL3(EN2) [listing 1 of 2 here]
A2780 [1]; a2780
  IC50: 8.36 µM
A2780 [2]; a2780
  IC50: 17 µM

## AUCL3(EN2) [listing 2 of 2 here]
[3]
  Ratio: 2.03

## AUCL(DIEN) [listing 1 of 2 here]
A2780 [6]
  IC50: 8.2 µM
A2780 [2]; a2780
  IC50: 18.7 µM

## AUCL(DIEN) [listing 2 of 2 here]
[3]
  Ratio: 2.28

## AUCYCLAM
A2780 [6]
  IC50: 99 µM
A2780 [5]; a2780
  IC50: > 120 µM

## AUPHEN [listing 1 of 2 here]
A2780 [7]
  IC50: 3.8 µM
A2780 [8]
  IC50: 3.49 µM

## AUPHEN [listing 2 of 2 here]
[3]
  Ratio: 0.92

## CISPLATIN [listing 1 of 2 here]
A2780 [9]
  IC50: 1.22 µM
A2780 [10]
  IC50: 14.2 µM
L1210
  IC50: 2.3 µM

## CISPLATIN [listing 2 of 2 here]
[3]
  Ratio: 11.6

## [AuCl4]-
A2780 [11]
  IC50: 11 µM

## [Pt-(dien)Cl]Cl
L1210
  IC50: 271 µM

## [Pt-(en2)]Cl2
L1210
  IC50: 1680 µM
